Results reported in ChEMBL document CHEMBL1131463, “Identification and initial structure-activity relationships of (R)-5-(2-azetidinylmethoxy)-2-chloropyridine (ABT-594), a potent, orally active, non-opiate analgesic agent acting via neuronal nicotinic acetylcholine receptors” (J Med Chem, 1998).
The source made the active and inactive calls.

Key:
[1] = target: T1, Neuronal acetylcholine receptor subunit alpha-3 (Homo sapiens, UniProt P32297); experiment: Functional activation of human sympathetic ganglionic type nAChRs in IMR-32 cells containing alpha-3 subtype; assay type: cell-based
T1 sequence (P32297 whole entry): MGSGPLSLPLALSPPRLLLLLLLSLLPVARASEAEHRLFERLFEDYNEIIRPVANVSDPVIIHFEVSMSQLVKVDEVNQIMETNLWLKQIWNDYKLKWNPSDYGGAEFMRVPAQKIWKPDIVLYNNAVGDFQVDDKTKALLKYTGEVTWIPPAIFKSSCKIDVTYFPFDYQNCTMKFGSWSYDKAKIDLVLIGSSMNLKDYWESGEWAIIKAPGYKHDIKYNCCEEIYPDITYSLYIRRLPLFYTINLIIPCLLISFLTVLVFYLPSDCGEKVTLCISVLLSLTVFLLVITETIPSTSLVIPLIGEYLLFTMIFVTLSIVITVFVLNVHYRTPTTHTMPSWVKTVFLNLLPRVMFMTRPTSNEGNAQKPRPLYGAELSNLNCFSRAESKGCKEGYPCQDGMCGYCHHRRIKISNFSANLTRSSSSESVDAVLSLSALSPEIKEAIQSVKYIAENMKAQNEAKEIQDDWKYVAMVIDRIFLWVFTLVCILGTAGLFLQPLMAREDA
Procedure, shortened: (§1)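 86Rb+ efflux measured in the human neuroblastoma line IMR-32 (ganglionic-like, α3-containing nAChRs). Intrinsic activity is the maximum response as percent of the response to 100 μM (S)-nicotine. Values are means ± SEM, n ≥ 3.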

Canis familiaris [2] = experiment: Compound was evaluated for increase in diastolic blood pressure (BP) in dog at 10 nM/Kg when administered intravenously; assay type: functional, Canis lupus familiaris, Artery
Procedure, shortened: (§2)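 Male beagle dogs under pentobarbital anesthesia (35 mg/kg iv, then 5 mg/kg/h iv infusion), ventilated with room air. Blood pressure was recorded by a micromanometer catheter passed via the carotid artery into the left ventricle.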

[3] = target: T2, Neuronal acetylcholine receptor subunit alpha-7 (Homo sapiens, UniProt P36544); experiment: Compound was evaluated for its ability to displace [125I]alpha-bungarotoxin (alpha-BgT) from K28 cells expressing human Nicotinic acetylcholine receptor alpha7; assay type: cell-based
T2 sequence (P36544 whole entry): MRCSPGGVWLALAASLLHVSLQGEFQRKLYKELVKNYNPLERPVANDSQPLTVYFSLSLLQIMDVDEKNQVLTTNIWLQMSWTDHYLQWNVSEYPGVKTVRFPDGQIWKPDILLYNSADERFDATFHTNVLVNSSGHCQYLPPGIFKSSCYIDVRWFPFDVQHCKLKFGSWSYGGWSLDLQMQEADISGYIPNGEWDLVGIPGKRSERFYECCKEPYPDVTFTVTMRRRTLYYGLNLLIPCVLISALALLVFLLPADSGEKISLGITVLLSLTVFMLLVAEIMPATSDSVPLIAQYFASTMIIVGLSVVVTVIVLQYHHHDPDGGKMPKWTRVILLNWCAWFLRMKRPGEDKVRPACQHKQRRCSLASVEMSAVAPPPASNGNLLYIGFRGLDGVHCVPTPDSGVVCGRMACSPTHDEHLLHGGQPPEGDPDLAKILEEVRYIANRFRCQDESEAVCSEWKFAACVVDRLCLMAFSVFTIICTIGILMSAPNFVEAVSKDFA
Procedure, shortened: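 Displacement of [125I]-α-bungarotoxin from K28 cells expressing human α7 homomers. Ki values are means ± SEM, n ≥ 3.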

Mus musculus [4] = organism: Mus musculus; experiment: Minimum peroral effective dose for analgesic activity was determined by mouse hot plate assay; assay type: functional
Procedure, shortened: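 Mouse hot plate at 55 °C with 8 mice per dose. Drug in 0.9% saline was given po, 10 mL/kg, 30 min before testing, over a range of 0.19–6.2 μmol/kg. MED is the lowest dose that increases latency to the tenth jump versus saline, with a 180 s cutoff.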

Canis familiaris [5] = experiment: Compound was evaluated for increase in heart rate (HR) in dog at 10 nM/Kg when administered intravenously; assay type: functional, Canis lupus familiaris; procedure, shortened: as §2
[6] = Compound was evaluated for functional activation to [86Rb+] efflux From human medulloblastoma cell line TE671 expressing recombinant alpha-1-beta-1-gamma delta receptors.; settings: TE-671
Procedure, shortened: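 86Rb+ efflux measured from the human medulloblastoma line TE671. Intrinsic activity is given as percent of the maximal response to 1 mM (S)-nicotine. Values are means ± SEM, n ≥ 3.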

Mus musculus [7] = experiment: Minimum intraperitoneal effective dose for abdominal constriction in mouse; assay type: functional, Abdomen
Procedure, shortened: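 Mice, 10 per dose group, received compound ip in 0.9% saline, 10 mL/kg, 30 min before ip phenyl-p-quinone (68 μmol/kg in 5% EtOH). Writhing was scored over a 10-min window starting 5 min after the irritant. The read-out was the reduction in the number of responders versus the saline group.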

Mus musculus [8] = organism: Mus musculus; experiment: Compound was evaluated for the analgesic activity by mouse hotplate assay at the doses of 0.062 and 0.62; assay type: functional
K177 cell line = experiment: Compound was evaluated for functional activation to [86Rb+] efflux from human K177 cells expressing recombinant alpha4-beta2 receptors.; assay type: cell-based
Procedure, shortened: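 86Rb+ efflux measured from K177 cells expressing recombinant human α4β2 receptors. Intrinsic activity is given as percent of the maximal response to 100 μM (S)-nicotine. Values are means ± SEM, n ≥ 3.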

[9] = target: T2, Neuronal acetylcholine receptor subunit alpha-7; experiment: Compound was evaluated for functional activation from channel currents at human Nicotinic acetylcholine receptor alpha-7 expressed in oocytes.; assay type: cell-based, Oocyte
[10] = target: Neuronal acetylcholine receptor; experiment: Compound was evaluated for its ability to displace [3H]-cytisine binding from high-affinity Nicotinic acetylcholine receptor in rat brain (principally the alpha4-beta2 nAChR subtype); assay type: tissue-based
Procedure, shortened: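 Displacement of [3H]cytisine from rat whole-brain membranes, principally α4β2 sites.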

[11] = target: Acetylcholine receptor subunit alpha (Torpedo californica, UniProt P02710); experiment: Compound was evaluated for its ability to displace [125 I]alpha-bungarotoxin (alpha-BgT) from torpedo alpha1-beta1-[…] electroplax
Sequence of Acetylcholine receptor subunit alpha (P02710 whole entry): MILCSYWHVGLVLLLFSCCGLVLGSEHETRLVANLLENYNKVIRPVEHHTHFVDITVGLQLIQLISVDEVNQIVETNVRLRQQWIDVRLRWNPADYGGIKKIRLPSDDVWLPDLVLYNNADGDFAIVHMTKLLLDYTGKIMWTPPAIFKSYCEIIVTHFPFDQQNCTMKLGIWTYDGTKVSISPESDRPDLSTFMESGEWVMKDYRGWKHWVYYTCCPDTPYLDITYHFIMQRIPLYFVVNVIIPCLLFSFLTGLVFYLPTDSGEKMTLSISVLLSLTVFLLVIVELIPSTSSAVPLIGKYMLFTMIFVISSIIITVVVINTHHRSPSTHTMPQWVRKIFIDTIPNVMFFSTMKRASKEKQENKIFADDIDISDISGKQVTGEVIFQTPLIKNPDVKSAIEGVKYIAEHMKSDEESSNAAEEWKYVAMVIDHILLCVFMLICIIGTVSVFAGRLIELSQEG
Procedure, shortened: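 Displacement of [125I]-α-bungarotoxin from Torpedo electroplax membranes (α1β1γδ). Ki values are means ± SEM, n ≥ 3.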

[12] = target: T1, Neuronal acetylcholine receptor subunit alpha-3; experiment: Intrinsic activity against human sympathetic ganglionic type nAChRs in IMR-32 cells containing alpha-3 subtype; assay type: functional, cell-based; procedure, shortened: as §1
[13] = target: Neuronal acetylcholine receptor; alpha4/beta2 (Homo sapiens, UniProt P17787+P43681); experiment: Compound was evaluated for its ability to displace [3H]cytisine from K177 cells expressing human Nicotinic acetylcholine receptor alpha4-beta2; assay type: cell-based
Sequence of Neuronal acetylcholine receptor; alpha4/beta2 (P17787 whole entry): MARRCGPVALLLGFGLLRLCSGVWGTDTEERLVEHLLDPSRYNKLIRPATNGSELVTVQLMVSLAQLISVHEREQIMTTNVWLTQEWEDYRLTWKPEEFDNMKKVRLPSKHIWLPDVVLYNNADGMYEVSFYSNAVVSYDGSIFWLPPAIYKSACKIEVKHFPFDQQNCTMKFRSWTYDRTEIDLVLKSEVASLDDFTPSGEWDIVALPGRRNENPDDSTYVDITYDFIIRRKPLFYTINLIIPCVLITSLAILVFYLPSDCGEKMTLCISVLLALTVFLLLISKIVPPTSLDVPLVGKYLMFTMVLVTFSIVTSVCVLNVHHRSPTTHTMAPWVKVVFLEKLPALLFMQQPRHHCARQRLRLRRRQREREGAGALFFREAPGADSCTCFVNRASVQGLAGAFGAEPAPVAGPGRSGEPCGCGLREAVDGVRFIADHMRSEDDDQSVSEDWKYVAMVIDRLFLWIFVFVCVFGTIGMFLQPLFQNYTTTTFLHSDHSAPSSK
Sequence of Neuronal acetylcholine receptor; alpha4/beta2 (P43681 whole entry): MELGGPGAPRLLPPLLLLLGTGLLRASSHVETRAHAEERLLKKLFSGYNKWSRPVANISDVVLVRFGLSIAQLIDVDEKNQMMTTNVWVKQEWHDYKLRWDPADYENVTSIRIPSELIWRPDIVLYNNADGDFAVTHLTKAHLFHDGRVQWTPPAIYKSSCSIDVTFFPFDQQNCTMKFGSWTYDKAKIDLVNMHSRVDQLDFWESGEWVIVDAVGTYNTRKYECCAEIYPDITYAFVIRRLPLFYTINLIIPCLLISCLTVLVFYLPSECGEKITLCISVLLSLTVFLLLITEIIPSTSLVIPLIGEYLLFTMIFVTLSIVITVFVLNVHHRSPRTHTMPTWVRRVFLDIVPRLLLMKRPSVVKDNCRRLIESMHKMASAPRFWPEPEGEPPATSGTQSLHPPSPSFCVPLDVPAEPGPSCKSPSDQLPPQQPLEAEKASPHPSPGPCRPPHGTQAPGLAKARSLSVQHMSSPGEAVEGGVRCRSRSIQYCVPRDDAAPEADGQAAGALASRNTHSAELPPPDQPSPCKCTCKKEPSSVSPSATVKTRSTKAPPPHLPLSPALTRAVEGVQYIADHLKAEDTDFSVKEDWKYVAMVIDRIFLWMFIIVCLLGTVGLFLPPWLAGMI
Procedure, shortened: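 Displacement of [3H]cytisine from K177 cells expressing human α4β2 nAChRs. Ki values are means ± SEM, n ≥ 3.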

Mus musculus [14] = organism: Mus musculus; experiment: Compound was evaluated for the analgesic activity by mouse hotplate assay at the doses of 0.62 and 6.2; No significant effect observed at the doses tested; assay type: functional, organism-based
Mus musculus [15] = organism: Mus musculus; experiment: Compound was evaluated for the analgesic activity by mouse hotplate assay at the dose 0.1; No significant effect observed at the doses tested; assay type: functional, organism-based

`Clc1ccc(OCC2CCN2)cn1` (single isomer, unassigned) [TEBANICLINE] showed an EC50 [1] of 200 nM, a BP (Canis familiaris [2]) of 23.2 mmHg and a Ki [3] of 2060 nM. It also gave an MED (Mus musculus [4]) of 6.2 µM/kg, an HR (Canis familiaris [5]) of 7.8 beats min-1 and an EC50 [6] of 36000 nM. It also gave an MED (Mus musculus [7]) of 0.19 µM/kg, an MED (Mus musculus [8]) of 0.62 µM/kg and an EC50 (K177 cell line; k177) of 270 nM. It also gave an EC50 [9] of 56000 nM, a Ki [10] of 0.04 nM and a Ki [11] of 10000 nM. For the same compound, the IA [12] was 116% and the Ki [13] was 0.055 nM.
In the case of `CN1CC[C@H]1COc1ccc(Cl)nc1`, the MED (Mus musculus [14]) is reported as “inactive”, the EC50 [1] is reported as 28900 nM and the Ki [10] is reported as 1.6 nM. It also gave an IA [12] of 43%.
In the case of `Clc1ccc(C2CC3CCC2N3)cn1` (racemic), the MED (Mus musculus [15]) is reported as “inactive” and the IA [12] is reported as 156%.
For `Clc1ccc(OC[C@@H]2CCCN2)cn1`, the MED (Mus musculus [14]) was “inactive”, the EC50 [1] was 1190 nM and the Ki [10] was 0.45 nM. The IA [12] was 104%.
For `c1cncc(OC[C@@H]2CCN2)c1`, the MED (Mus musculus [14]) was “inactive”, the EC50 [1] was 700 nM and the EC50 (K177 cell line; Homo sapiens, K177) was 700 nM. The Ki [11] was 314 nM, the IA [12] was 113% and the Ki [13] was 0.04 nM.
For `Clc1ccc(OC[C@H]2CCCN2)cn1`, the MED (Mus musculus [14]) was “inactive”, the EC50 [1] was 500 nM and the Ki [10] was 0.09 nM. The IA [12] was 110%.
With `c1cncc(OC[C@H]2CCN2)c1` the MED (Mus musculus [14]) was “inactive”, the EC50 [1] was 1100 nM and the Ki [3] was 1270 nM. It also gave an EC50 [9] of 36000 nM, a Ki [11] of 384 nM and an IA [12] of 116%.
